{"source": "ChEMBL document CHEMBL3351368", "about": "“Biphenyl-4-carboxylic acid [2-(1H-indol-3-yl)-ethyl]-methylamide (CA224), a nonplanar analogue of fascaplysin, inhibits Cdk4 and tubulin polymerization: evaluation of in vitro and in vivo anticancer activity” (J Med Chem, 2014)", "key": {"Tubulin (Homo sapiens) [1]": {"target": "T1, Tubulin (Homo sapiens) (UniProt P68371+Q9H4B7+P0DPH7+P68366+Q13509+Q71U36+P04350+Q3ZCM7+P07437+P68363+Q9BQE3+Q6PEY2+Q13885+Q9BVA1+Q9BUF5)", "test": "Inhibition of tubulin polymerization in p53+, pRb+ human A549 cells assessed as paclitaxel-mediated polymerization treated followed by compound treatment measured after 30 mins by Western blot analysis", "assay_type": "cell-based"}, "[2]": {"test": "Cell cycle arrest in mouse BNL-CL2 cells assessed as accumulation of cells at subG1 phase at IC50 concentration after 48 hrs by flow cytometry (reference value: 0%)", "assay_type": "functional", "procedure,_shortened": "(§1)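 Normal (BNL CL2) and SV40 large T-antigen transformed (BNL SV A.8) mouse embryonic hepatic cells were treated at IC50 or IC70 concentration for 48 h. Analysis was by FACS, with apoptosis taken as % cells in the sub-G1 peak. Untreated cells served as control.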"}, "Homo sapiens": {"species_on_record": "Homo sapiens", "test": "Inhibition of human PKA assessed as enzyme activity at 10 uM"}, "Tubulin (Homo sapiens) [3]": {"target": "T1, Tubulin (Homo sapiens)", "test": "Inhibition of tubulin (unknown origin) polymerization assessed as decrease in Vmax measured by spectrophotometry", "assay_type": "protein-complex assay", "procedure,_shortened": "(§2)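 Purified tubulin polymerisation followed as absorbance increase over about 4000 s. Vmax (mOD/min) is taken as the read-out, with final polymer mass also noted. Compound is tested at 2.5, 5, 10 and 25 µM alongside untreated control, paclitaxel 10 µM (enhancer) and nocodazole 10 µM (inhibitor). Curves are the average of three independent experiments.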"}, "[4]": {"test": "Solubility in simulated intestinal fluid", "assay_type": "ADME"}, "Tubulin (Homo sapiens) [5]": {"target": "T1, Tubulin (Homo sapiens)", "test": "Inhibition of tubulin (unknown origin) polymerization assessed as decrease in Vmax measured at 25 uM by spectrophotometry"}, "NCI-H358 [6]": {"test_system": "NCI-H358", "test": "Cell cycle arrest in human NCI-H358 cells assessed as accumulation of cells at G2/M phase at IC50 concentration after 12 hrs by flow cytometry in presence of nocodazole for 18 hrs (reference value: 42%)", "assay_type": "functional"}, "[7]": {"test": "AUC (0 to t) in BALB/c mouse at 10 mg/kg, po", "assay_type": "ADME, organism-based", "parameters": "dose 10 mg/kg, route oral", "conditions": "plasma", "procedure,_shortened": "(§3)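 BALB/c mice given a single dose of 1.0 mg/kg IV or 10 mg/kg orally; plasma concentration followed over time and pharmacokinetic parameters derived from the time-concentration profile.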"}, "NCI-H1299": {"test_system": "NCI-H1299", "test": "Cell cycle arrest in human NCI-H1299 cells assessed as accumulation of cells at G2/M phase at IC50 concentration after 24 hrs by flow cytometry (reference value: 18%)", "assay_type": "functional"}, "CYP2D6": {"target": "CYP2D6 (Homo sapiens, UniProt P10635)", "sequence (P10635 whole entry)": "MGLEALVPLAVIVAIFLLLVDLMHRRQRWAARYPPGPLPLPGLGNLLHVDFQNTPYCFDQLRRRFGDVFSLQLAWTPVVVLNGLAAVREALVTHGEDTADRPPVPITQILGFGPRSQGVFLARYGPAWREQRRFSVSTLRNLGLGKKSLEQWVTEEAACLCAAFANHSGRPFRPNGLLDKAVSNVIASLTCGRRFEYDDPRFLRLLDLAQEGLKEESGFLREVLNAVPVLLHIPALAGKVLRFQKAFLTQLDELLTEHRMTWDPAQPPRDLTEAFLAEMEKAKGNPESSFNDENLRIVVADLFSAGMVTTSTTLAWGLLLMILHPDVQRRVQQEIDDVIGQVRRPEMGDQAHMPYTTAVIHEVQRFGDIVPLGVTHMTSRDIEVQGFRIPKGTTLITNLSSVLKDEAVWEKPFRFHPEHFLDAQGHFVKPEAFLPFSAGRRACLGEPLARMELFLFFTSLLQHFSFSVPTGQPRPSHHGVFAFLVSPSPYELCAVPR", "test": "Inhibition of human recombinant CYP2D6 at 10 uM", "assay_type": "ADME"}, "[8]": {"test": "Cell cycle arrest in mouse BNL-SVA.8 cells assessed as accumulation of cells at G2/M phase at IC50 concentration after 48 hrs by flow cytometry (reference value: 13%)", "assay_type": "functional", "procedure,_shortened": "as §1"}, "Mus musculus [9]": {"test_system": "Mus musculus", "test": "Toxicity in human NCI-H460 cells xenografted in SCID mouse at 100 mg/kg, ip relative to untreated control", "assay_type": "organism-based", "parameters": "dose 100 mg/kg, route intraperitoneal", "conditions": "in vivo", "procedure,_shortened": "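SCID female mice, 15-24 g, 6-8 weeks old, received 5.3 × 10^6 NCI-H460 cells subcutaneously on the dorsal side. Randomized at 4-6 mm tumors (about 6 days) into groups of 6 or 7, then dosed intraperitoneally for 9 consecutive days. Body weight recorded daily as percent of the start-of-treatment weight; >10% drop counted significant, >20% highly significant.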"}, "[10]": {"test": "Solubility in simulated gastric fluid", "assay_type": "ADME"}, "[11]": {"test": "Volume of distribution in BALB/c mouse at 1 mg/kg, iv", "assay_type": "ADME, organism-based", "parameters": "dose 1 mg/kg, route intravenous", "conditions": "in vivo", "procedure,_shortened": "as §3"}, "LS174T [12]": {"test_system": "LS174T", "test": "Induction of p21 level in p53+, pRb+ human LS 174T cells at IC50 concentration after 24 hrs by Western blot analysis"}, "[13]": {"target": "Cyclin-dependent kinase 5/CDK5 activator 1 (Homo sapiens) (UniProt Q00535+Q15078)", "sequence (Q00535 whole entry)": "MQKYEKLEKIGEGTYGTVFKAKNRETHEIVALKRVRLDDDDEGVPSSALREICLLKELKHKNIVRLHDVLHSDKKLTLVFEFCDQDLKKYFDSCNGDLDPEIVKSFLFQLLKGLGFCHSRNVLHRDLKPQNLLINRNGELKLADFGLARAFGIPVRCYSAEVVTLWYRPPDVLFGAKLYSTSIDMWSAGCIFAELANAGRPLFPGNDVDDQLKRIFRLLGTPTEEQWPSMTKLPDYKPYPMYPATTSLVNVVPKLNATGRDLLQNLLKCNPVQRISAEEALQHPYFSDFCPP", "sequence (Q15078 99-307 partner limits assumed)": "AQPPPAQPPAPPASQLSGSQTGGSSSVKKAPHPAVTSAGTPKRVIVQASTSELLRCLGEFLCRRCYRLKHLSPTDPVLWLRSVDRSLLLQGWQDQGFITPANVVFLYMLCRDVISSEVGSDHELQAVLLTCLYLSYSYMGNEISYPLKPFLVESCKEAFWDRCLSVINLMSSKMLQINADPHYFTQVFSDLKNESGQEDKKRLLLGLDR", "test": "Inhibition of human CDK5/p35 assessed as enzyme activity at 10 uM", "assay_type": "protein-complex assay"}, "LS174T [14]": {"test_system": "LS174T", "test": "Reduction Cdk1 level in p53+, pRb+ human LS 174T cells at IC50 concentration after 24 hrs by Western blot analysis"}, "NCI-H358 [15]": {"test_system": "NCI-H358", "test": "Induction of apoptosis in p53 null, […] human NCI-H358 cells assessed as fragmented nuclei/distrupted cell membrane after 24 hrs by DAPI staining-based flow cytometry"}, "NCI-H358 [16]": {"test_system": "NCI-H358", "test": "Cell cycle arrest in human NCI-H358 cells assessed as accumulation of cells at G0/G1 phase at IC50 concentration after 18 hrs by flow cytometry in presence of […] uM hydroxyurea for 18 hrs (reference value: 50%)", "assay_type": "functional"}, "MiaPaCa [17]": {"test_system": "MiaPaCa", "test": "Effect on p53 level in p53His273 mutant, pRb+ human MiaPaCa cells at IC50 concentration after 48 hrs by Western blot analysis", "assay_type": "functional"}, "Tubulin (Homo sapiens) [18]": {"target": "T1, Tubulin (Homo sapiens)", "test": "Inhibition of tubulin (unknown origin) polymerization assessed as decrease in Vmax measured at 25 uM by spectrophotometry", "assay_type": "protein-complex assay", "procedure,_shortened": "as §2"}, "MiaPaCa [19]": {"test_system": "MiaPaCa", "test": "Effect on p21 level in p53His273 mutant, pRb+ human MiaPaCa cells at IC50 concentration after 48 hrs by Western blot analysis", "assay_type": "functional"}, "A549 [20]": {"test_system": "A549", "test": "Cell cycle arrest in human A549 cells assessed as accumulation of cells at G2/M phase at IC50 concentration after 24 hrs by flow cytometry (reference value: 22%)", "assay_type": "functional"}, "Mus musculus [21]": {"test_system": "Mus musculus", "test": "Toxicity in human HCT116 cells xenografted in SCID mouse assessed as change in body weight at 100 mg/kg, ip relative to untreated control", "assay_type": "organism-based, HCT-116", "parameters": "dose 100 mg/kg, route intraperitoneal", "conditions": "in vivo", "procedure,_shortened": "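SCID male mice, 18-25 g, 6-8 weeks old, received 6.6 × 10^6 HCT-116 cells subcutaneously on the dorsal side. Randomized into groups of 7 at 4-6 mm tumors (about 5 days), then dosed intraperitoneally for 9 consecutive days. Tumor size recorded every 2-5 days, weight = L×W²×0.5; %GI = 100 − %T/C. Body weight taken daily relative to start; Student t-test.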"}, "MiaPaCa [22]": {"test_system": "MiaPaCa", "test": "Induction in cyclin B1 level in p53His273 mutant, pRb+ human MiaPaCa cells at IC50 concentration after 48 hrs by Western blot analysis", "assay_type": "functional"}, "[23]": {"test": "Cell cycle arrest in mouse BNL-CL2 cells assessed as accumulation of cells at S phase at IC50 concentration after 48 hrs by flow cytometry (reference value: 15%)", "assay_type": "functional", "procedure,_shortened": "as §1"}, "A549 [24]": {"test_system": "A549", "test": "Cell cycle arrest in human A549 cells assessed as accumulation of cells at G0/G1 phase at IC50 concentration after 24 hrs by flow cytometry (reference value: 49%)", "assay_type": "functional"}, "[25]": {"target": "Protein kinase C alpha type (Homo sapiens) (UniProt P17252)", "test": "Inhibition of human PKCalpha assessed as enzyme activity at 10 uM"}, "[26]": {"target": "Mitogen-activated protein kinase 1 (Homo sapiens) (UniProt P28482)", "sequence (P28482 whole entry, looked up)": "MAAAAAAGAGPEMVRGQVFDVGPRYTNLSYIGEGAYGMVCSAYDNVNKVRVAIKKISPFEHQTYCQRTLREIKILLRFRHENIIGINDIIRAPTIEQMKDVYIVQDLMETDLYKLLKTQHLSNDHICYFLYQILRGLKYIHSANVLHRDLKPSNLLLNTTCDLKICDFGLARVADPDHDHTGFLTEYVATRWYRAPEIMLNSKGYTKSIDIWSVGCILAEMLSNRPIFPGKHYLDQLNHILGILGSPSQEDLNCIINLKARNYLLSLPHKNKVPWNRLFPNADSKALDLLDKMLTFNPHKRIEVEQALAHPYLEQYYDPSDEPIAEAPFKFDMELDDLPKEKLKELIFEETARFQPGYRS", "test": "Inhibition of human MAPK1 assessed as enzyme activity at 10 uM"}}, "note": "Activity calls are given as the source filed them. The calls are words filed in the database; no cut-off is given here.", "data": [{"smiles": "CN(CCc1c[nH]c2ccccc12)C(=O)c1ccc(-c2ccccc2)cc1", "values": [{"measurement": "inhibition", "setting": "Tubulin (Homo sapiens) [1]", "value": "Dose-dependent effect"}, {"measurement": "Activity", "setting": "[2]", "value": 2, "unit": "%"}, {"measurement": "inhibition", "setting": "Homo sapiens", "value": "inactive"}, {"measurement": "inhibition", "setting": "Tubulin (Homo sapiens) [3]", "value": "Dose-dependent effect"}, {"measurement": "solubility", "setting": "[4]", "value": 5, "unit": "µg/mL"}, {"measurement": "Activity (milli optical density/minute)", "setting": "Tubulin (Homo sapiens) [5]", "value": 0.4}, {"measurement": "Activity", "setting": "NCI-H358 [6]", "value": 74, "unit": "%"}, {"measurement": "AUC(0-t)", "setting": "[7]", "value": 172, "unit": "ng·h/mL"}, {"measurement": "Activity", "setting": "NCI-H1299", "value": 71, "unit": "%"}, {"measurement": "inhibition at 10 µM", "setting": "CYP2D6", "value": 14, "unit": "%"}, {"measurement": "Activity", "setting": "[8]", "value": 14, "unit": "%"}, {"measurement": "Activity", "setting": "Mus musculus [9]", "value": "Non-toxic"}, {"measurement": "solubility", "setting": "[10]", "value": 125, "unit": "µg/mL"}, {"measurement": "Vd", "setting": "[11]", "value": 2.52, "unit": "L/kg"}, {"measurement": "Activity", "setting": "LS174T [12]", "value": "Active"}, {"measurement": "inhibition", "setting": "[13]", "value": "inactive"}, {"measurement": "inhibition", "setting": "LS174T [14]", "value": "Active"}, {"measurement": "Activity", "setting": "NCI-H358 [15]", "value": "Dose-dependent effect"}, {"measurement": "Activity", "setting": "NCI-H358 [16]", "value": 16, "unit": "%"}, {"measurement": "Activity", "setting": "MiaPaCa [17]", "value": "inactive"}, {"measurement": "Activity (milli optical density/minute)", "setting": "Tubulin (Homo sapiens) [18]", "value": 0.4}, {"measurement": "Activity", "setting": "MiaPaCa [19]", "value": "inactive"}, {"measurement": "Activity", "setting": "A549 [20]", "value": 89, "unit": "%"}, {"measurement": "Activity", "setting": "Mus musculus [21]", "value": "<= 10%"}, {"measurement": "Activity", "setting": "MiaPaCa [22]", "value": "Active"}, {"measurement": "Activity", "setting": "[23]", "value": 9, "unit": "%"}, {"measurement": "Activity", "setting": "A549 [24]", "value": 3, "unit": "%"}, {"measurement": "inhibition", "setting": "[25]", "value": "inactive"}, {"measurement": "inhibition", "setting": "[26]", "value": "inactive"}]}]}
